For experiment [1], the system named is Nakaseomyces glabratus. In words: Antifungal activity against Candida glabrata ATCC 90030 assessed as inhibition of microbial growth incubated for 24 hrs by broth microdilution method. The format is functional, organism-based. Particulars: for IC50: ATCC 90030, 24 h; for IC90: ATCC 90030, time 24 hrs. In a few lines: (§1)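 Broth microdilution following CLSI M27-A3 and supplement M27-S4. Pure compounds were tested at 100 down to 0.06 μg mL−1 in a 10-step series, diluted from DMSO (≤1% DMSO final). Fluconazole served as the fungistatic control. Plates were incubated at 37 °C for 24 h and growth was read spectrophotometrically at 530 nm. IC50 and IC90 were taken as 50% and 90% growth inhibition.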

The subject of experiment [2] is Pichia kudriavzevii. The experiment in a line: Antifungal activity against Candida krusei ATCC 6258 assessed as inhibition of microbial growth at 100 to 0.06 ug/ml incubated for 24 hrs by broth microdilution method. It is filed as functional, organism-based. The following applies: dose 100-0.06 µg/ml.
Experiment [3] concerns Pichia kudriavzevii. The experiment in a line: Antifungal activity against Candida krusei ATCC 6258 assessed as inhibition of microbial growth incubated for 24 hrs by broth microdilution method. Particulars: for IC50: ATCC 6258, 24 h; for IC90: ATCC 6258, time 24 hrs. It is filed as functional, organism-based. In short, it runs like this: as §1
In experiment [4] the test system is Pichia kudriavzevii. The experiment in a line: Antifungal activity against Candida krusei ATCC 6258 assessed as inhibition of microbial growth incubated for 24 hrs in the presence of 3-(beta-D-glucopyranosyloxy)sitosterol by broth microdilution method. It is filed as functional, organism-based. Particulars: ATCC 6258, 24 h. In short, it runs like this: (§2)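 Checkerboard combination of two compounds, each serially diluted in Mueller−Hinton broth. Ranges were set so that, after adding inoculum, concentrations sat at the range averages. Plates were incubated for 24 h at 37 °C and growth was quantified at 530 nm, as in the single-agent microdilution test. The inhibitory concentration of each compound was determined in combination.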

For experiment [5], the system named is Nakaseomyces glabratus. The experiment in a line: Antifungal activity against Candida glabrata ATCC 90030 assessed as inhibition of microbial growth incubated for 24 hrs in the presence of 3-(beta-D-glucopyranosyloxy)sitosterol by broth microdilution method. It is filed as functional, organism-based. The following applies: ATCC 90030, 24 h. In short, it runs like this:
as §2

The test system of experiment [6] is Pichia kudriavzevii. The experiment in a line: Synergistic antifungal activity against Candida krusei ATCC 6258 assessed as fractional inhibitory concentration index incubated for 24 hrs in the presence of 3-(beta-D-glucopyranosyloxy)sitosterol by checkerboard assay. It is filed as functional. In a few lines: (§3)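 Checkerboard pairing of two compounds serially diluted in Mueller−Hinton broth, incubated for 24 h at 37 °C, with growth read spectrophotometrically at 530 nm. Each FIC is the compound's IC in combination divided by its IC alone, and ΣFIC is the sum of the FIC values. ΣFIC ≤0.5 was taken as synergy, 0.5–4 as no interaction and >4 as antagonism.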

Experiment [7] deals with Nakaseomyces glabratus. In words: Additive antifungal activity against Candida glabrata ATCC 90030 assessed as fractional inhibitory concentration index incubated for 24 hrs in the presence of 3-(beta-D-glucopyranosyloxy)sitosterol by checkerboard assay. The format is functional. In a few lines:
as §3

Experiment [8] has as its system Nakaseomyces glabratus. In words: Selectivity index, ratio of IC50 for antifungal activity against Candida glabrata ATCC 90030 to IC50 for antifungal activity against Candida glabrata ATCC 90030 in the presence of 3-(beta-D-glucopyranosyloxy)sitosterol. It is filed as functional.

Active and inactive are the calls of the source. The calls are words filed in the database; no cut-off is given here.

Here are results for twelve molecules from ChEMBL document CHEMBL5244225, “Bioassay-Guided Isolation of Fungistatic Compounds from Mimosa caesalpiniifolia Leaves” (J Nat Prod, 2019).

Regarding `O=c1cc(-c2ccc(O)c(O)c2)oc2cc(O)cc(O)c12` [LUTEOLIN], in experiment [1], the IC50 was determined as 15 µg/mL. Moreover, the result in experiment [2] was inactive.
Regarding `C[C@@H]1O[C@@H](O[C@H]2C(=O)[C@@H](O)[C@H](C)O[C@@H]2c2c(O)cc(O)c3c(=O)cc(-c4ccc(O)c(O)c4)oc23)[C@H](O)[C@H](O)[C@H]1O`, the values for the IC50 in experiment [3] and in experiment [1] were 100 µg/mL and 60 µg/mL, respectively.
In the case of `C[C@H]1O[C@@H](c2c(O)cc3oc(-c4ccc(O)cc4)cc(=O)c3c2O)C[C@H](O)[C@H]1O`, in experiment [3], the IC50 came out at 250 µg/mL and the IC90 worked out at 1000 µg/mL. The half-maximal inhibitory concentration (IC50) in experiment [1] is 1000 µg/mL.
On to `C[C@@H]1O[C@@H](O[C@H]2C(=O)[C@@H](O)[C@H](C)O[C@@H]2c2c(O)cc3oc(-c4ccc(O)c(O)c4)cc(=O)c3c2O)[C@H](O)[C@H](O)[C@H]1O`, for which the IC50 in experiment [1] amounted to 100 µg/mL. Moreover, the outcome in experiment [2] was inactive.
Regarding `O=C(O)/C=C/c1c(O)cc(O)c2c(=O)cc(-c3ccc(O)cc3)oc12`, the half-maximal inhibitory concentration (IC50) turned out to be 125 µg/mL in experiment [3] and 3.9 µg/mL in experiment [1]. For the same molecule, the IC90 in experiment [3] and in experiment [1] was 250 µg/mL throughout.
`C[C@H]1O[C@@H](c2c(O)cc(O)c3c(=O)cc(-c4ccc(O)cc4)oc23)C[C@@H](O)[C@@H]1O`: in experiment [3], the 50% inhibitory concentration (IC50) came out at 7.8 µg/mL and the 90% effect concentration (IC90) turned out to be 250 µg/mL. Also, in experiment [1], the half-inhibitory concentration (IC50) worked out at 3.9 µg/mL and the 90% effect concentration (IC90) came out at 500 µg/mL.
For `O=C(O)c1cc(O)c(O)c(O)c1` [GALLIC ACID], the IC50 in experiment [1] turned out to be 60 µg/mL. Also, the outcome in experiment [2] was inactive.
Consider `CCOC(=O)c1cc(O)c(O)c(O)c1` [ETHYLGALLATE], for which the concentration for half-maximal inhibition (IC50) stood at 15 µg/mL in experiment [3], 15 µg/mL in experiment [1], 1 µg/mL in experiment [4] and 2.5 µg/mL in experiment [5]. The “fractional inhibitory concentration index (FICI)” value in experiment [6] worked out at 0.1; in experiment [7], 0.5. The “Ratio IC50” value in experiment [8] is recorded as 100.
Turning to `C[C@@]12Oc3cc4oc(-c5ccc(O)cc5)cc(=O)c4c(O)c3[C@@H](C[C@H](O)[C@H]1O)O2`, in experiment [3], the IC50 is 62.5 µg/mL and the IC90 is 250 µg/mL. Besides, in experiment [1], the concentration for half-maximal inhibition (IC50) came to 7.8 µg/mL and the concentration for an effect of 90% (IC90) was 500 µg/mL.
`OC(Cn1cncn1)(Cn1cncn1)c1ccc(F)cc1F` [FLUCONAZOLE]: the half-maximal inhibitory concentration (IC50) in experiment [3] came to 16 µg/mL; in experiment [1], 4 µg/mL.
The like results for `O=C(O)/C=C/c1c(O)cc2oc(-c3ccc(O)cc3)cc(=O)c2c1O` were, in that order, 15 µg/mL and 3.9 µg/mL.
The like results for `O=c1c(O)c(-c2ccc(O)c(O)c2)oc2cc(O)cc(O)c12` [QUERCETIN] were, in that order, 100 µg/mL and 60 µg/mL.
